# Screening data deposited in PubChem by several laboratories.
# Arr AP2 block – blocks beta-arrestin peptide binding to AP2 adaptin; AID 504490; inhibition, % at 10 µM; FITC-arrestin peptide / GST-AP2 beads, flow cytometry; AP2 beta2 appendage carries R879A mutation; 340,000 compounds, 0.31% hits;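 active = inhibition above a set limit, near 3 SD of compounds lacking own fluorescence, cut at about 54% in these data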;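 note: plate controls were DMSO wells for no effect and 5 µM unlabelled arrestin peptide for full effect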
#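 Assay system: GST-AP2 R879A bound to glutathione beads, E. coli-expressed; Medium: PBS with 0.05% Tween 20 and 0.1% BSA; Also added: fluorescein-tagged arrestin peptide at 50 nM final; Timing: 12 min plus 1 h, RT; Measured by: flow cytometry, FL1 (488/535 nm); Evaluation: percent drop in bead-associated FITC signal.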
# Tb MetRS inh – Trypanosoma brucei MetRS inhibition. purified T. brucei MetRS, ATP depletion, Kinase-Glo luminescence. inhibition, % at 11.9 µM. 360,000 compounds, 0.4% hits;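 active = inhibition above a per-plate cutoff of the control wells' mean inhibition plus 3 SD, cut at about 5.5% in these data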;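 note: 0% = DMSO wells median and 100% = median of wells with control inhibitor compound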
#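 technique = Kinase-Glo luminescence, ATP depletion format | system = purified MetRS (methionyl-tRNA synthetase) enzyme from Trypanosoma brucei | timing = 15 min preincubation, 2 h reaction, all 25 °C | evaluation = percent inhibition versus plate control medians | dosing = single dose, 11.9 µM final nominal, 0.9% final DMSO | also added = substrates ATP, L-methionine and bulk Escherichia coli tRNA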
# SKN-1 inh – C. elegans SKN-1 inhibition; inhibition, % at 21.8 µM; 360,000 compounds, 0.49% hits; C. elegans VP596 Pgst-4::GFP/RFP ratio, acrylamide-induced, 24 h; AID 624304;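 active = interference check ratio from 0.5 to 1.5 plus GFP to RFP signal ratio inhibition reaching or exceeding a fixed threshold, cut at about 30% in these data, passing the limit was not always enough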
# Rin1-Abl PPI inh – human Rin1-Abl interaction inhibition; TR-FRET Rin1/Abl binding, biochemical; inhibition, % at 7.35 µM; 360,000 compounds, 0.4% hits; in the data active = inhibition above about 5%, passing the limit was not always enough
# MT1-MMP act inh – blocks activation of human MT1-MMP; P50281; HT1080 RFP-PRO-GFP cells, GFP/RFP ratio fluorescence, overnight; percent of plate control window, DMSO zero; 360,000 compounds, 0.061% hits; GFP/RFP ratio change, % at 20 µM;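 active = GFP/RFP ratio change of at least 30% with cell ATP level not reduced by more than half and red fluorescence within 50% of control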
#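 Assay system: HT1080 RFP-PRO-GFP cells. Benchmarks: DMSO vehicle wells and RFP-L50D-GFP reporter cell wells. Times: overnight cell settling, then overnight compound exposure, 37 °C, 5% CO2. Compound: 20 µM single dose, 1% DMSO. Read-out basis: GFP/RFP fluorescence ratio.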
# Active calls of the source: *; · = no result given. Rows were chosen to be rich in hits. Some 1.6% of all compounds tested hit in one or more screens of this group.
SMILES,Arr AP2 block,Tb MetRS inh,SKN-1 inh,Rin1-Abl PPI inh,MT1-MMP act inh
CNc1cncc(-c2cccnc2)n1,·,0,15,3,2
CC(=O)Nc1cccc(NC(=O)Cc2cccs2)c1,4,-1,8,1,-2
N#C/C(=N\Nc1ccc([N+](=O)[O-])cc1)C(N)=S,6,1,39*,-9,49
CCN(CC)CCOC(=O)c1ccc(NC(=O)CCCN2C(=O)/C(=C\c3cccs3)SC2=S)cc1,28,-1,39*,-5,0
CN(C(=O)COC(=O)C1c2ccccc2Oc2ccccc21)C1CCS(=O)(=O)C1 (stereo not given),0,-1,48*,-1,4
c1ccc(N=Nc2ccc3cccccc2-3)cc1,0,3,45*,-4,6
COC(=O)[C@@]1(Cc2ccc(F)cc2)[C@H]2c3cc(C(=O)N(C)C)n(CCc4c[nH]c5ccc(O)cc45)c3C[C@H]2CN1C(=O)c1ccccc1,·,-1,-3,·,0
COc1ccccc1C(=O)Nc1ccc2ccccc2c1,-6,0,48*,-2,-5
CC(=O)Nc1ccc(S(=O)(=O)NCc2ccc(C)cc2)cc1,2,0,-12,3,-1
COc1ccc(N(CC(=O)NC2CCCCC2)C(=O)CNC(=O)c2cccs2)cc1,24,0,41*,2,0
CC(=O)C1CCC2C3CC=C4CC(SC(=N)N)CCC4(C)C3CCC12C (stereo not given),25,0,10,4,-3
CC(=O)NCCc1cc2cc(C)c(C)cc2[nH]c1=O,0,-1,32*,0,5
O=C(NCc1cccs1)c1csc([C@@H]2O[C@H](CO)[C@H](O)[C@H](O)[C@H]2O)n1,·,0,43*,-2,0
CCn1nccc1NC(=O)c1csc([C@@H]2O[C@H](CO)[C@H](O)[C@H](O)[C@H]2O)n1,·,0,19,0,-8
COc1cc(NS(=O)(=O)c2ccc(Br)cc2)c(OC)cc1NC(=O)c1ccco1,-3,0,48*,3,-2
COc1cccc(/C(O)=C/c2nc3ccc(C(=O)NCCc4ccc(Cl)cc4)cc3[nH]c2=O)c1,6,-1,22,2,-81
CCn1c(C)cc2c(c1=O)C(c1ccccc1)C(C(=O)OC)=C(N)O2 (stereo not given),1,0,9,-2,-7
COc1ccc(NC(=O)CCn2c(=S)[nH]c3ccccc3c2=O)cc1OC,-21,-1,15,4,4
Cc1ccc(CN2C(=O)CSCC2(C)C(=O)NCc2ccccc2)cc1 (stereo not given),·,0,7,·,1
O=C(Nc1nccs1)c1ccc2ccccc2c1,3,0,44*,1,4
CCOc1ccc(C(=O)NC(=S)Nc2ccc(NC(=O)c3ccco3)cc2)cc1[N+](=O)[O-],1,0,8,1,5
C(#CC1CCCCC1)c1ccc2c(c1)COc1c3ccccc3nn1-2,4,0,0,0,1
CC(C)CCNC(=O)NC(=O)COC(=O)/C=C/c1cnc2ccccc2n1,2,-1,37*,-10,-4
O=C(NCc1ccccc1)C(c1ccc(C(F)(F)F)cc1)n1c(=O)c(-c2cc3ccccc3[nH]2)nc2ccccc21 (stereo not given),·,-1,-8,·,-9
O=C(c1ccc(Cl)cc1)c1cc([N+](=O)[O-])ccc1N1CCOCC1,10,2,67*,-1,6
SMILES,Arr AP2 block,Tb MetRS inh,SKN-1 inh,Rin1-Abl PPI inh,MT1-MMP act inh
O=[N+]([O-])c1cccc(-c2noc(-c3ccco3)n2)c1,17,-1,53*,0,2
CC(C)CC(C(=O)Oc1ccc2c3c(c(=O)oc2c1)CCC3)N1C(=O)c2ccccc2C1=O (stereo not given),1,0,35*,0,0
O=C(N/N=C/c1cccnc1)c1cc(-c2ccccc2Cl)nc2ccccc12,27,7.1*,-4,-2,-10
Nc1ccc2nc(-c3ccccc3)sc2c1,21,-1,82*,2,-6
O=S(=O)(c1cccc2c(S(=O)(=O)N3CCCC3)cccc12)N1CCCC1,-12,0,36*,3,-2
Cc1c(NC(=O)CSc2nnc(-c3ccccc3F)o2)c(=O)n(-c2ccccc2)n1C,·,0,25,-2,3
O=C(CSc1nc(-c2ccccc2)nn1C(=O)c1ccccc1)Nc1cccc([N+](=O)[O-])c1,17,18*,18,-1,1
CC(C)CN(C(=O)COC(=O)C1c2ccccc2Oc2ccccc21)C1CCS(=O)(=O)C1 (stereo not given),3,0,-5,-3,1
CCn1c(=O)cc(OCC(=O)N2CCCC2)c2ccccc21,6,-1,2,9.0*,4
CC1(Oc2ccccc2-c2ccn[nH]2)CCN(Cc2ccc(OC(F)(F)F)cc2)C1 (stereo not given),·,0,7,-5,-3
CCc1ccc(OCC(O)CN2CCN(c3ccccn3)CC2)cc1 (stereo not given),1,0,-10,1,2
C(=C\c1nc(-c2ccncc2)no1)/c1ccccc1,-10,3,79*,1,0
Cc1ccc(C(=O)n2nc(-c3cccnc3)nc2N)cc1,-5,0,37*,0,2
OC[C@@H]1CN(Cc2ccncc2)C[C@H](n2cnc3c(NCc4ccncc4)ncnc32)O1,·,0,16,2,1
N#CCc1ccc(-c2cccc3nccn23)cc1,·,0,9,-6,0
O=C(C(=O)N1CCN(c2ccncc2)CC1)c1cccc(Br)c1,·,0,-16,·,-1
CCCNC(=O)C1(C)CCCN(Cc2ccc3c(c2)OCO3)C1 (stereo not given),·,0,6,4,3
COc1cccc(N=Nc2c(=O)[nH]n3c(C)cc(C)nc23)c1,3,0,16,-11,22
CC(=O)Nc1ccc(S(=O)(=O)NCc2ccc3c(c2)cc(C)n3C)cc1,5,0,50*,-5,47
Fc1ccccc1NC(=S)NN(Cc1ccccc1)c1ccccc1,3,0,39*,-1,-2
O=C(O)c1ccccc1-c1ccccc1C(=O)Nc1ccc2c(c1)oc(=O)c1ccccc12,·,0,36*,0,1
CC(C)CCNC(=O)NC(=O)COc1ccccc1C#N,22,-1,38*,-1,10
